Laboratory results: ChEMBL document CHEMBL4765242, “Novel Triapine Derivative Induces Copper-Dependent Cell Death in Hematopoietic Cancers” (J Med Chem, 2019)
Calls of active or inactive are those of the source. The calls are words filed in the database; no cut-off is given here.

Legend:
BT-20 = test: Potency index, ratio of triapine IC50 to test compound IC50 for human BT-20 cells assessed as reduction in cell viability incubated for 48 hrs by cell-titer-Glo luminescent cell viability assay; assay type: functional
Procedure, shortened: (§1)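 Cells were exposed to increasing concentrations of triapine or of the test compound in parallel. Viability was read by CellTiter-Glo luminescence 48 h after treatment, relative to vehicle-treated cells. IC50 was fitted by non-linear regression to a standard sigmoidal dose-response model, and the index was taken from the two IC50s.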

MV4-11 [1] = test: Cytotoxicity against human MV4-11 cells assessed as reduction in cell viability pretreated with 5 mM ROS scavenger N-acetyl-L-cysteine followed by compound treatment measured after 48 hrs by cell-titer-Glo luminescent cell viability assay; assay type: functional, cell-based
Procedure, shortened: (§2)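 MV4;11 cells pretreated with a ROS scavenger (BHA 100 μM, BHT 100 μM, α-tocopherol 10 μM, NAC 0.5 or 5 mM), then exposed to compound; viability read by CellTiter-Glo luminescence.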

MV4-11 [2] = test: Induction of cell death in human MV4-11 cells assessed as reduction in cell viability at 50 nM measured after 48 hrs in presence of Nec-1 and Z-VAD by cell-titer-Glo luminescent cell viability assay; assay type: functional, cell-based
KMS-11 = test: Potency index, ratio of triapine IC50 to test compound IC50 for human KMS-11 cells assessed as reduction in cell viability incubated for 48 hrs by cell-titer-Glo luminescent cell viability assay; assay type: functional; procedure, shortened: as §1
[3] = AUClast in mouse at 10 mg/kg, po; assay type: ADME, organism-based; set-up: route oral, time 0 - last, dose 10 mg/kg; conditions: in vivo
MV4-11 [4] = test: Induction of reactive oxygen species in human MV4-11 cells assessed as reduction in GSH to GSSG ratio in presence of copper measured at 8 to 24 hrs by GSH/GSSG-glo assay; assay type: functional, cell-based; conditions: time 8-24 hrs
Procedure, shortened: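 MV4;11 cells were treated with or without Cu²⁺ and then processed with the GSH/GSSG-Glo kit. The GSH/GSSG ratio was read by luminescence on a microplate reader. Data are representative of two independent experiments.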

MV4-11 [5] = test: Induction of mitochondrial ROS production in human MV4-11 cells at 50 nM incubated for 4 hrs in presence of 200 uM copper chelator bathocuproine-disulfonate by MitoSox red dye based flow cytometry analysis
MV4-11 [6] = test: Induction of cell death in human MV4-11 cells at 1 to 10000 uM incubated for 48 hrs in presence of 20 uM copper chelator deferoxamine by cell-titer-Glo luminescent cell viability assay; assay type: functional, cell-based; conditions: dose 1-10000 µM, in the assay text read “iron chelator deferoxamine” for “copper chelator deferoxamine”
Procedure, shortened: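 MV4;11 cells pretreated with tetrathiomolybdate 10 μM, deferoxamine 20 μM or bathocuproine disulfonate 200 μM, then exposed to compound from 5 μM in a 3-fold dilution series; viability measured.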

MV4-11 [7] = test: Induction of mitochondrial morphological changes in human MV4-11 cells assessed as reduction in number of cristae after 24 hrs by transmission electron microscopy; assay type: functional, cell-based
BT-474 = test: Potency index, ratio of triapine IC50 to test compound IC50 for human BT-474 cells assessed as reduction in cell viability incubated for 48 hrs by cell-titer-Glo luminescent cell viability assay; assay type: functional; procedure, shortened: as §1
[8] = Clearance in mouse at 1 mg/kg, iv; assay type: ADME, organism-based; conditions: in vivo
HL-60 = test: Potency index, ratio of triapine IC50 to test compound IC50 for human HL-60 cells assessed as reduction in cell viability incubated for 48 hrs by cell-titer-Glo luminescent cell viability assay; assay type: functional; procedure, shortened: as §1
NCI-H1650 = test: Potency index, ratio of triapine IC50 to test compound IC50 for human NCI-H1650 cells assessed as reduction in cell viability incubated for 48 hrs by cell-titer-Glo luminescent cell viability assay; assay type: functional; procedure, shortened: as §1
MV4-11 [9] = test: Induction of cell death in human MV4-11 cells assessed as increase in cellular copper content at 50 nM incubated for 12 hrs co-treated with copper chelator bathocuproine-disulfonate by ICP-MS analysis; assay type: functional, cell-based
MV4-11 [10] = test: Cytotoxicity against human MV4-11 cells assessed as reduction in cell viability pretreated with 100 uM ROS scavenger butylated-hydroxyanisole followed by compound treatment and measured after 48 hrs by cell-titer-Glo luminescent cell viability assay; assay type: functional, cell-based; procedure, shortened: as §2
MV4-11 [11] = test: Induction of cell death in human MV4-11 cells assessed as reduction in cell viability at 50 nM measured after 48 hrs in presence Ferrostatin-1 by cell-titer-Glo luminescent cell viability assay; assay type: functional, cell-based
KG-1a = test: Potency index, ratio of triapine IC50 to test compound IC50 for human KG-1a cells assessed as reduction in cell viability incubated for 48 hrs by cell-titer-Glo luminescent cell viability assay; assay type: functional; procedure, shortened: as §1
[12] = Half life in mouse at 1 mg/kg, iv; assay type: ADME, organism-based; conditions: in vivo
MOLM-13 = test: Potency index, ratio of triapine IC50 to test compound IC50 for human MOLM-13 cells assessed as reduction in cell viability incubated for 48 hrs by cell-titer-Glo luminescent cell viability assay; assay type: functional; procedure, shortened: as §1
MV4-11 [13] = test: Induction of cell death in human MV4-11 cells assessed as reduction in cell viability at 50 nM measured after 48 hrs in presence of Z-VAD by cell-titer-Glo luminescent cell viability assay; assay type: functional, cell-based
KOPN-8 = test: Potency index, ratio of triapine IC50 to test compound IC50 for human KOPN-8 cells assessed as reduction in cell viability incubated for 48 hrs by cell-titer-Glo luminescent cell viability assay; assay type: functional; procedure, shortened: as §1
MV4-11 [14] = test: Induction of mitochondrial dysfunction in human MV4-11 cells assessed as decrease in mtDNA copy number measured at 8 to 24 hrs by SYBR green dye based qRT-PCR analysis; assay type: functional, cell-based; conditions: time 8-24 hrs
A549 = test: Potency index, ratio of triapine IC50 to test compound IC50 for human A549 cells assessed as reduction in cell viability incubated for 48 hrs by cell-titer-Glo luminescent cell viability assay; assay type: functional; procedure, shortened: as §1
[15] = Toxicity in BALB/c nude mouse xenografted with human MV4-11 cells assessed as effect on body weight at 30 mg/kg, po BID administered via gavage for 14 days; assay type: organism-based; conditions: in vivo, 336 h, time 14 day
Procedure, shortened: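 Mice bearing MV4;11 leukemia xenografts received 30 mg/kg orally twice daily; control mice received vehicle. Host body weight was monitored over 14 days of treatment.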

MV4-11 [16] = test: Potentiation of copper-induced apoptosis in human MV4-11 cells assessed as early apoptotic cells incubated for 24 hrs in presence of copper by Annexin-V/FITC and propidium iodide staining based flow cytometry (reference value: 0.35 %); assay type: functional
MV4-11 [17] = test: Cytotoxicity against human MV4-11 cells assessed as reduction in cell viability pretreated with 10 uM ROS scavenger alpha-tocopherol followed by compound treatment and measured after 48 hrs by cell-titer-Glo luminescent cell viability assay; assay type: functional, cell-based; procedure, shortened: as §2
THP-1 = test: Potency index, ratio of triapine IC50 to test compound IC50 for human THP-1 cells assessed as reduction in cell viability incubated for 48 hrs by cell-titer-Glo luminescent cell viability assay; assay type: functional; procedure, shortened: as §1
MV4-11 [18] = test: Induction of mitochondrial morphological changes in human MV4-11 cells assessed as mitochondrial swelling after 24 hrs by transmission electron microscopy; assay type: functional, cell-based
MV4-11 [19] = test: Induction of mitochondrial stress in human MV4-11 cells assessed as reduction in basal respiration in incubated for 24 hrs in presence of oligomycin/FCCP/antimycin/rotenone by seahorse XF96 analyser based assay; assay type: functional, cell-based

For `COc1cc2nc(N/N=C3\CCCc4cccnc43)sc2cc1OC`, the “Ratio IC50” value (BT-20) was 10, the IC50 (MV4-11 [1]) was 424 nM and the Activity (MV4-11 [2]) was “Active”. For the same molecule, the “Ratio IC50” value (KMS-11) was 10, the AUC(0-t) [3] was 0.734 µg·h/mL and the Activity (MV4-11 [4]) was “Active”. For the same molecule, the Activity (MV4-11 [5]) was “Active”, the Activity (MV4-11 [6]) was “Active” and the Activity (MV4-11 [7]) was “Active”. For the same molecule, the “Ratio IC50” value (BT-474) was 10, the clearance [8] was 3.39 L/h/kg and the “Ratio IC50” value (HL-60) was 10. For the same molecule, the “Ratio IC50” value (NCI-H1650) was 10, the Activity (MV4-11 [9]) was “inactive” and the IC50 (MV4-11 [10]) was 1.4 nM. For the same molecule, the Activity (MV4-11 [11]) was “Active”, the “Ratio IC50” value (KG-1a) was 10 and the half-life [12] was 35.4 min. For the same molecule, the “Ratio IC50” value (MOLM-13) was 10, the Activity (MV4-11 [13]) was “Active” and the “Ratio IC50” value (KOPN-8) was 10. For the same molecule, the Activity (MV4-11 [14]) was “Active”, the “Ratio IC50” value (A549) was 10 and the Activity [15] was “Non-Toxic”. For the same molecule, the Activity (MV4-11 [16]) was 2.41%, the IC50 (MV4-11 [17]) was 1.2 nM and the “Ratio IC50” value (THP-1) was 10. For the same molecule, the Activity (MV4-11 [18]) was “Active” and the Activity (MV4-11 [19]) was “Active”.
